Laboratory results as given in ChEMBL document CHEMBL5506013, “Mitochondria-Selective Dicationic Small-Molecule Ligand Targeting G-Quadruplex Structures for Human Colorectal Cancer Therapy” (J Med Chem, 2024).
pKd: −log10 of the molar value. Active and inactive are the calls of the source. The calls are words filed in the database; no cut-off is given here.

Key:
Quadruplex DNA [1] = assay: Binding affinity to mito 55 G4 DNA (unknown origin) assessed as dissociation constant measured upto 450 secs by surface plasmon resonance assay; type: nucleic-acid assay
In short: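 Surface plasmon resonance in buffer at 25 °C. Four G4-mtDNAs (Mito 78, Mito 55, Mito 29, Mito 0.5-16) and the hairpin HP19 served as substrates. Kd was derived from the sensorgrams.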

Quadruplex DNA [2] = assay: Binding affinity to mito 29 G4 DNA (unknown origin) assessed as dissociation constant measured upto 150 secs by isothermal titration calorimetry assay; type: nucleic-acid assay; conditions: time <= 150.0 sec
Quadruplex DNA [3] = assay: Binding affinity to mito 0.5-16 G4 DNA (unknown origin) assessed as dissociation constant measured upto 150 secs by isothermal titration calorimetry assay; type: nucleic-acid assay
HCT-116 [4] = assay: Downregulation of ND1 gene expression in human HCT-116 cells at 0 to 4 uM measured after 48 hrs by q-PCR analysis; type: functional, cell-based; conditions: dose 0-4 µM
HCT-116 [5] = assay: Downregulation of ND4 protein level in human HCT-116 cells at upto 4 uM incubated for 48 hrs by Western blot analysis; type: functional, cell-based
HCT-116 [6] = assay: Downregulation of COX1 protein level in human HCT-116 cells at upto 4 uM incubated for 48 hrs by Western blot analysis; type: functional, cell-based
HCT-116 [7] = assay: Downregulation of CYTB protein level in human HCT-116 cells at upto 4 uM incubated for 48 hrs by Western blot analysis; type: functional, cell-based
HCT-116 [8] = assay: Downregulation of mitochondrial respiratory chain complex I level in human HCT-116 cells at upto 4 uM measured after 48 hrs by Western blot analysis; type: functional, cell-based
HCT-116 [9] = assay: Downregulation of mitochondrial respiratory chain complex-IV level in human HCT-116 cells at upto 4 uM measured after 48 hrs by Western blot analysis; type: functional, cell-based
HCT-116 [10] = assay: Induction of ROS production in human HCT-116 cells assessed as upregulation of ROS level measured after 48 hrs by mito-sox staining based analysis; type: functional, cell-based; conditions: dose <= 4.0 µM
HCT-116 [11] = assay: Induction of mitochondrial permeability transition pore opening in human HCT-116 cells measured after 48 hrs by calcein-AM staining based assay; type: functional, cell-based; conditions: dose <= 4.0 µM
HCT-116 [12] = assay: Induction of mitochondrial dysfunction in human HCT-116 cells assessed as decrease in extracellular acidification rate at upto 4 uM incubated for 3 hrs by Seahorse XFe24 analyzer; type: functional, cell-based
In short: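 Seahorse Mito-stress and glycolysis stress tests on HCT116 cells treated with ligand for 3 h. Oxygen consumption rate and extracellular acidification rate recorded.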

HCT-116 [13] = assay: Inhibition of glycolysis in human HCT-116 cells assessed as reduction in glucose consumption at upto 4 uM measured after 3 hrs by Seahorse XFe24 analyzer; type: functional, cell-based
HCT-116 [14] = assay: Induction of ROS production in human HCT-116 cells assessed as upregulation of ROS level at upto 4 uM measured after 48 hrs in presence of MitoTEMPO by mito-sox staining based analysis; type: functional, cell-based
HCT-116 [15] = assay: Induction of DNA damage in human HCT-116 assessed as increase in tail length at upto 4 uM incubated for 72 hrs in presence of MitoTEMPO by comet assay; type: functional, cell-based
DNA = assay: Binding affinity to HP19 DNA (non-G4 DNA) (unknown origin) assessed as increase in fluorescence intensity by fluorescence spectrophotometric analysis; type: nucleic-acid assay
In short: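 Oligonucleotides were pre-annealed at 95 °C for 10 min, then cooled slowly. Ligand (5 uM) was mixed with 20 uM DNA in buffer. Emission was collected over 550–800 nm, and enhancement was taken at 650 nm as F/F0.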

[16] = Drug localization in nucleus of human HCT-116 cells at upto 4 uM incubated for 1 hrs by hoechst33342 staining based live cell imaging analysis; type: ADME, subcellular; conditions: hct-116, 1 h
[17] = Drug localization in nucleus of human HCT-116 cells at 1 to 8 uM incubated for 1 hrs by hoechst33342 staining based live cell imaging analysis; type: ADME, subcellular; conditions: hct-116, 1 h, dose 1-8 µM
[18] = Drug localization in human HCT-116 cells by measuring red foci at 4 uM incubated for 1 hr in presence of FCCP by hoechst33342 staining based analysis; type: ADME, cell-based; conditions: hct-116, 1 h
In short: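 Pretreatment of live HCT116 cells: FCCP 1 uM for 20 min, cyclosporin A 1 uM for 24 h, DMOG 100 uM for 24 h, or MitoPDS at several concentrations for 3 h (applied after dye loading). Cells loaded with ligand 4 uM (excitation 488 nm) for 1 h and Hoechst33342 1 uM for 30 min. Red foci counted by confocal imaging in 100 cells. Mean ± SEM, t test.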

HCT-116 [19] = assay: Upregulation of p53 level in human HCT-116 cells at upto 4 uM measured after 72 hrs by Western blot analysis; type: functional, cell-based
HCT-116 [20] = assay: Upregulation of cleaved caspase-3 level in human HCT-116 cells at upto 4 uM measured after 72 hrs by Western blot analysis; type: functional, cell-based
In short: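 HCT116 cells treated with ligand at 0-4 uM for 72 h. Lysates immunoblotted for Lamin B1, p53, p21, p16, gamma-H2A.x, caspase-3 and cleaved caspase-3, with beta-actin as loading control.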

HCT-116 [21] = assay: Induction of apoptosis in human HCT-116 cells at upto 4 uM measured after 72 hrs by annexin V-BUV396 and 7-AAD staining based flow cytometry analysis (reference value: 2.64%); type: functional; conditions: up to 4 µM
In short: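 HCT116 cells treated at 0-4 uM for 72 h, stained with Annexin V-BUV396 and 7-AAD, and the apoptotic fraction quantified by flow cytometry.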

HCT-116 [22] = assay: Inhibition of cell migration in human HCT-116 cells at upto 4 uM measured after 72 hrs by transwell assay relative to control; type: functional; conditions: up to 4 µM
In short: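 Transwell migration of HCT116 cells treated for 72 h at 0, 1, 2 or 4 uM, imaged at 100x and quantified; mean ± SD.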

[23] = Toxicity in BALB/c nude mouse assessed as change in hemoglobin level at 5 mg/kg, iv administered every two days for 16 days; type: organism-based; conditions: in vivo, 384 h, time 16 day
In short: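 HCT116 xenograft-bearing male Balb/c nude mice (6/group) dosed iv at 5 mg/kg every two days or with PBS. Whole blood collected at sacrifice on day 16 for hematology parameters.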

[24] = Drug localization in human HCT-116 cells transfected with Cy5-mito 0.5-16 G4 DNA at 4 uM incubated for 1 hr by hoechst33342 staining based analysis; type: ADME, cell-based; conditions: hct-116, 1 h
In short: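 HCT116 cells transfected with Cy5-labelled DNA (excitation 635 nm) for 24 h. Ligand 4 uM added for 1 h, then Hoechst33342 1 uM for 30 min. Colocalization of ligand with Cy5 quantified by Pearson r from confocal images.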

[25] = Drug localization in human HCT-116 cells overexpressing eBFP tagged Pif1 by measuring red foci at 4 uM incubated for 1 hr by hoechst33342 staining based analysis; type: ADME, cell-based; conditions: hct-116, 1 h
In short: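 HCT116 cells overexpressing eBFP-tagged Pif1 (excitation 405 nm), with an eBFP-only control. Cells incubated with ligand 4 uM (excitation 488 nm) for 1 h, then red foci imaged by confocal microscopy in 100 cells. Mean ± SEM, t test.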

[26] = Drug localization in human HCT-116 cells overexpressing twinkle helicase by measuring red foci at 4 uM incubated for 1 hr by hoechst33342 staining based analysis; type: ADME, cell-based; conditions: hct-116, 1 h
[27] = Drug localization in human HCT-116 cells overexpressing […] by measuring red foci at 4 uM incubated for 1 hr by hoechst33342 staining based analysis; type: ADME, cell-based; conditions: hct-116, 1 h

C(=C\c1ccc2ccccc2[n+]1CCCCCCCC[n+]1c(/C=C/c2ccc(N3CCCCC3)cc2)ccc2ccccc21)/c1ccc(N2CCCCC2)cc1.[I-].[I-]
pKd (Quadruplex DNA [1]): 6.77
Activity (Quadruplex DNA [2]): inactive
pKd (Quadruplex DNA [3]): 7.22
Activity (HCT-116 [4]): Active
Activity (HCT-116 [5]): Active
Activity (HCT-116 [6]): Active
Activity (HCT-116 [7]): Active
Activity (HCT-116 [8]): Active
Activity (HCT-116 [9]): Active
Activity (HCT-116 [10]): Dose-Dependent Effect
Activity (HCT-116 [11]): Dose-Dependent Effect
Activity (HCT-116 [12]): Active
inhibition (HCT-116 [13]): Active
Activity (HCT-116 [14]): inactive
Activity (HCT-116 [15]): inactive
Activity (DNA): inactive
Drug uptake [16]: Not Active
Drug uptake [17]: Not Active
Drug uptake [18]: Not Active
Activity (HCT-116 [19]): Active
Activity (HCT-116 [20]): Active
Activity (HCT-116 [21]): 27.4%
inhibition (INH) (HCT-116 [22]): 40%
Activity [23]: Non-Toxic
Drug uptake [24]: Active
Drug uptake [25]: Not Active
Drug uptake [26]: Active
Drug uptake [27]: Active
